The source of these data is ChEMBL document CHEMBL1759956, “Rhodium(II) acetate-catalyzed stereoselective synthesis, SAR and anti-HIV activity of novel oxindoles bearing cyclopropane ring” (Eur J Med Chem, 2011).

A short description of series [1]: Cytotoxicity against human CEM cells expressing green fluorescent protein assessed as cell viability at 100 ug after 48 hrs by MTT assay. It counts as cell-based, CCRF-CEM. Particulars: read-out: Activity.
Series [2] can be described thus: Partition coefficient, log P of the compound. The class given is physicochemical. Particulars: octanol/water.
Series [3] in a line: Cytotoxicity against human TZM-bl cells assessed as cell viability at 20 ug after 48 hrs by MTT assay. It counts as cell-based. The conditions noted are these: read-out: Activity. The gist of the method: (§1)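 TZM-bl cells, 3 × 10³ per well, incubated 48 h at 37 °C in 5% CO₂ with or without compound. MTT (5 mg/mL reagent) added for 3 h, then solubilised in 20% SDS/50% DMF in PBS. OD read at 570 nm with 690 nm reference. Viability = [(OD treated − OD virus control)/(OD uninfected − OD virus control)] × 100.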

The nature of series [4]: Cytotoxicity against human CEM cells expressing green fluorescent protein assessed as cell viability at 50 ug after 48 hrs by MTT assay. It counts as cell-based, CCRF-CEM. The conditions noted are these: read-out: Activity. (Tetrazolium dyes change colour on reduction, which living cells bring about.)
Series [5] in a line: Cytotoxicity against human TZM-bl cells assessed as cell viability at 50 ug after 48 hrs by MTT assay. The conditions noted are these: read-out: Activity. It counts as cell-based. The essentials: as §1
Series [6] relates to Human immunodeficiency virus 1. The series is described as follows: Antiviral activity against 0.05 MOI Human immunodeficiency virus 1 NL4.3 infected in human CEM cells expressing green fluorescent protein at 20 ug/ml after 8 days by fluorometric analysis. Particulars: Human immunodeficiency virus 1, NL4.3, CCRF-CEM, 192 h. It counts as functional. The essentials:
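CEM-GFP cells seeded at 2.0 × 10⁵ cells/mL with compounds in duplicate. AZT ([…]) was the positive control; 50% ethanol and distilled water were vehicle controls. Cells incubated at 37 °C in 5% CO₂. On day 5, 0.4 mL of suspension was replaced with 1 mL fresh medium and compounds were re-added, then incubation continued. % inhibition = 100 − (GFP fluorescence treated/untreated infected × 100).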

The test system of series [7] is Human immunodeficiency virus 1. Kind of series: Antiviral activity against 0.025 MOI Human immunodeficiency virus 1 infected in human TZM-bl cells at 2 ug/ml after 48 hrs by beta-galactosidase assay. The class given is functional. Particulars: Human immunodeficiency virus 1, TZM-bl. The essentials:
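TZM-bl cells, 2.0 × 10⁵ per well, cultured overnight at 37 °C in 5% CO₂. Virus with treatments added for 4 h. Cells then washed twice in serum-free DMEM and refed with DMEM + 10% FCS. Compounds re-added and cells incubated 48 h. Cells fixed in 1% glutaraldehyde for 10 min and stained 24 h at 37 °C. Blue foci counted microscopically; % inhibition = 100 − (foci treated/foci untreated infected × 100). AZT positive control.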

A short description of series [8]: Cytotoxicity against human TZM-bl cells assessed as cell viability at 10 ug after 48 hrs by MTT assay. It counts as cell-based. Particulars: read-out: Activity. The gist of the method:
as §1

Series [9] is described as follows: Cytotoxicity against human TZM-bl cells assessed as cell viability at 100 ug after 48 hrs by MTT assay. The class given is cell-based. The conditions noted are these: read-out: Activity. The essentials: as §1
A short description of series [10]: Cytotoxicity against human CEM cells expressing green fluorescent protein assessed as cell viability at 10 ug after 48 hrs by MTT assay. It counts as cell-based, CCRF-CEM. The conditions noted are these: read-out: Activity.
Series [11] can be described thus: Cytotoxicity against human CEM cells expressing green fluorescent protein assessed as cell viability at 20 ug after 48 hrs by MTT assay. The class given is cell-based, CCRF-CEM. Particulars: read-out: Activity.

As usually defined, the logP is a log measure of how a compound divides between an organic and an aqueous phase. The inhibition is the percentage by which the read-out fell short of the control. Low values mean a weak effect, high ones a strong effect. With `Cc1ccc2c(c1)[C@]1(C[C@H]1CO)C(=O)N2`, the viability at 48 h, 100 ug in [1] was 100%; in [9], 93%. The logP in [2] is 1.21. In addition, the viability at 48 h, 20 ug came to 100% in [3] and 101% in series [11]. Besides, the figures for the viability at 48 h, 50 ug in series [4] and in [5] were 100% and 95%, respectively. Further, the inhibition at 20 µg/mL in [6] is 3%. This compound returned an inhibition at 2 µg/mL in series [7] of 6%. Besides, the viability at 48 h, 10 ug in series [8] came out at 102%; in series [10], 105%.

Turning to `O=C1Nc2ccc([N+](=O)[O-])cc2[C@]12C[C@H]2CO`, the viability at 48 h, 100 ug in series [1] was 116%; in series [9] it was 109%. In addition, the logP in [2] stood at 0.54. The viability at 48 h, 20 ug was found to be 107% in series [3] and 127% in series [11]. In addition, the viability at 48 h, 50 ug in [4] turned out to be 122%; in series [5], 104%. This compound came in with an inhibition at 20 µg/mL in series [6] of 3%. The inhibition at 2 µg/mL in series [7] turned out to be 5%. In addition, the viability at 48 h, 10 ug was determined as 100% in series [8] and 119% in series [10].

As to `O=C1Nc2ccccc2[C@]12C[C@H]2CCl`, the viability at 48 h, 100 ug worked out at 88% in series [1] and 86% in series [9]. In series [2], the logP came out at 1.95. The viability at 48 h, 20 ug in series [3] worked out at 92%; in [11] it was 87%. The figures for the viability at 48 h, 50 ug in series [4] and in series [5] were 83% and 87%, respectively. The inhibition at 20 µg/mL in [6] is 2%. For the same compound, 2 µg/mL produced 7% inhibition in series [7]. Moreover, the viability at 48 h, 10 ug in [8] came to 93%; in series [10], 91%.

Regarding `O=C1Nc2ccc(OC(F)(F)F)cc2[C@]12C[C@H]2CCl`, the viability at 48 h, 100 ug in series [1] came out at 2%; in [9], 60%. In [2], this compound showed a logP of 3.48. In addition, the viability at 48 h, 20 ug in series [3] turned out to be 95%; in series [11], 74%. Further, the values for the viability at 48 h, 50 ug in [4] and in [5] were 37% and 66%, respectively. The compound further yielded an inhibition at 20 µg/mL in series [6] of 3%. The inhibition at 2 µg/mL in series [7] turned out to be 9%. Further, the figures for the viability at 48 h, 10 ug in series [8] and in [10] were 91% and 94%, respectively.

Regarding `O=C1Nc2ccccc2[C@]12C[C@H]2CO`, the viability at 48 h, 100 ug in series [1] was found to be 90%; in series [9] it was 89%. Moreover, the logP in [2] is 2.19. In addition, the viability at 48 h, 20 ug was found to be 98% in series [3] and 95% in series [11]. The viability at 48 h, 50 ug in series [4] and in [5] was 92% each time. Moreover, in series [6], testing at 20 µg/mL gave an inhibition of 6%. Testing at 2 µg/mL in series [7] gave an inhibition of 4%. In addition, the viability at 48 h, 10 ug in [8] amounted to 99%; in series [10], 96%.

Regarding `Cc1ccc2c(c1)[C@]1(C[C@H]1CCl)C(=O)N2`, the results for the viability at 48 h, 100 ug in series [1] and in series [9] were 81% and 87%, respectively. For the same compound, in series [2], the lipophilicity (logP) was 2.44. Also, the viability at 48 h, 20 ug in [3] was found to be 91%; in [11], 89%. Besides, the values for the viability at 48 h, 50 ug in series [4] and in series [5] were 85% and 88%, respectively. Besides, in series [6], the inhibition at 20 µg/mL was determined as 5%. The compound further returned an inhibition at 2 µg/mL in [7] of 8%. In addition, the viability at 48 h, 10 ug in series [8] amounted to 93%; in [10] it was 92%.

Consider `O=C1Nc2ccc([N+](=O)[O-])cc2[C@]12C[C@H]2CCl`, for which the viability at 48 h, 100 ug was determined as 76% in series [1] and 92% in [9]. In addition, the logP in series [2] was determined as 1.84. The figures for the viability at 48 h, 20 ug in series [3] and in series [11] were 102% and 118%, respectively. For the same compound, the viability at 48 h, 50 ug in series [4] was 103%; in series [5], 101%. Further, in series [6], the inhibition at 20 µg/mL worked out at 4%. In series [7], this compound displayed an inhibition at 2 µg/mL of 6%. The viability at 48 h, 10 ug is 102% in series [8] and 101% in [10].

For the compound `O=C1Nc2ccc(OC(F)(F)F)cc2[C@]12C[C@H]2CO`, the values for the viability at 48 h, 100 ug in series [1] and in series [9] were 3% and 60%, respectively. In addition, the logP in [2] is 1.89. Further, the viability at 48 h, 20 ug in [3] was determined as 93%; in [11], 72%. Also, the figures for the viability at 48 h, 50 ug in series [4] and in series [5] were 33% and 62%, respectively. The inhibition at 20 µg/mL in series [6] was determined as 7%. Also, testing at 2 µg/mL in series [7] gave an inhibition of 10%. Besides, the viability at 48 h, 10 ug in [8] stood at 90%; in series [10], 91%.
